Measured values gathered from unrelated publications.
Compare with care: the assays were run in different laboratories. ≈ marks a conversion by molar mass, not a printed value.
Organism: Cryptococcus neoformans

CCCSc1ccc2nc(NC(=O)OC)[nH]c2c1  IC90 (microbial growth, broth dilution; 72 h, clinical isolate): 2500 nM
Cc1c(O)c(=O)ccn1C  MIC (microbial growth, broth dilution; 48 h): > 100 µM
O=C(NN=Cc1ccc(O)c(Br)c1)c1cccc(Br)c1  MFC (microbial killing): 1.2 µg/mL (≈ 3.01 µM)
C[C@@H]1[C@H](O)[C@@H](C)/C=C/C=C/C=C/C=C/C=C/C=C/C=C/[C@H](O[C@@H]2O[C@H](C)[C@@H](O)[C@H](N)[C@@H]2O)C[C@@H]2O[C@](O)(C[C@@H](O)C[C@@H](O)[C@H](O)CC[C@@H](O)C[C@@H](O)CC(=O)O[C@H]1C)C[C@H](O)[C@H]2C(=O)O  IC50 (microbial growth; ATCC90113): 0.45 µg/mL (≈ 0.487 µM)
Cl.O[C@]12C=C(c3nccc4c3[nH]c3ccccc34)[C@@H]3CCN(CCCC/C=C\CC1)C[C@@]31C[C@@H]3/C=C\CCCCN3[C@H]12  IC50 (microbial growth; ATCC90113): 1.04 µg/mL
CCCC[C@H]1CN(c2cccc(OC(F)(F)F)c2)C(=O)CN1Cc1cncn1Cc1ccc(Cl)cc1  MIC (microbial growth, broth dilution): 3 to 6 µM
CCCCCC[C@H]1C(=O)O[C@H](C)[C@H](NC(=O)c2cccc(NC=O)c2O)C(=O)O[C@@H](C)[C@@H]1OC(=O)CC(C)C  MIC80 (microbial growth): 2 µM (≈ 1.1 µg/mL)
CCCC[C@H]1CN(c2cccc(OC(F)(F)F)c2)C(=O)CN1Cc1cncn1Cc1ccc(C(F)(F)F)cc1  MIC (microbial growth, broth dilution): 3 to 6 µM
C[C@@H]1[C@H](O)[C@@H](C)/C=C/C=C/C=C/C=C/C=C/C=C/C=C/[C@H](O[C@@H]2O[C@H](C)[C@@H](O)[C@H](N)[C@@H]2O)C[C@@H]2O[C@](O)(C[C@@H](O)C[C@@H](O)[C@H](O)CC[C@@H](O)C[C@@H](O)CC(=O)O[C@H]1C)C[C@H](O)[C@H]2C(=O)O  MIC (microbial growth, broth dilution): 0.6 µg/mL
CCCCC[C@H]1CN(c2cccc(OC(F)(F)F)c2)C(=O)CN1Cc1cncn1Cc1ccc(Br)cc1  MIC (microbial growth, broth dilution): 3 to 6 µM
Cc1ccccc1C(=O)NN=Cc1ccc(O)c(Br)c1  MIC (microbial growth, broth dilution): 1 µg/mL
